In assay [1] the target is T1, 3-hydroxy-3-methylglutaryl-coenzyme A reductase (Homo sapiens, UniProt P04035).
T1 sequence (P04035 whole entry): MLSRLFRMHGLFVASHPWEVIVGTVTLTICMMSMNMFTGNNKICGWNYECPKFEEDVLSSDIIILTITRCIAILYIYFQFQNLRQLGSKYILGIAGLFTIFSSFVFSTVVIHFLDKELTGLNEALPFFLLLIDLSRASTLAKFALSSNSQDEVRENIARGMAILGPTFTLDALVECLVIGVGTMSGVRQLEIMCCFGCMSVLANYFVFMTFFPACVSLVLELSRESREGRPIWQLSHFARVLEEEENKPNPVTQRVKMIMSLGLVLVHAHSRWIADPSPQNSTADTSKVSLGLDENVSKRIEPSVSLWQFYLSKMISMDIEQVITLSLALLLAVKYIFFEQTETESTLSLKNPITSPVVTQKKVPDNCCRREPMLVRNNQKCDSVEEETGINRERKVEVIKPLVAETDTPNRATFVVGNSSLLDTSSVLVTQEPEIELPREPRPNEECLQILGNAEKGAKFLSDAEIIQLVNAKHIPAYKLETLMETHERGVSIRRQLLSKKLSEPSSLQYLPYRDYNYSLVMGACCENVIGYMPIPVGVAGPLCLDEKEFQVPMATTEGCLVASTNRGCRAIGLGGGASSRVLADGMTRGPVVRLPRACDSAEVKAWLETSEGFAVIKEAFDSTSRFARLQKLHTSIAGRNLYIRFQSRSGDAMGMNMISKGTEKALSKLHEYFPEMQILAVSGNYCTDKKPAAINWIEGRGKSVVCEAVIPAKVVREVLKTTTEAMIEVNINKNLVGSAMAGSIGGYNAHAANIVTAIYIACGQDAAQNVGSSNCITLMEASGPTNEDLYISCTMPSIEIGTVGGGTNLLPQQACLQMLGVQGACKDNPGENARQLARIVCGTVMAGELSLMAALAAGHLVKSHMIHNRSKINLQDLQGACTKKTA
Nature of the assay: Inhibition of HMG-CoA reductase.

Assay [2] is described as follows: Reduction in LDL cholesterol on cholestyramine-primed hamster serum at 10 mg/kg, po after 7 days. On the set-up: scale not given: the % may be the effect or the level left. It counts as functional. Summed up: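 Cholestyramine-primed hamsters were dosed orally at 10 mg/kg once daily for 7 days. At the end of treatment, serum LDL-C was measured and percent reduction calculated against an untreated control group.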

A short description of assay [3]: Inhibition of cholesterol synthesis in rat myocyte. It counts as functional, cell-based. As to conditions: Ventricular myocyte.
For the next assay, the system named is Hepatocyte. The assay is described as follows: Inhibition of cholesterol synthesis in rat hepatocyte. It is filed as functional, cell-based.
A short description of assay [4]: Reduction in LDL cholesterol on cholestyramine-primed orally dosed hamster plasma after 7 days. It counts as functional. The settings on record: Cricetulus griseus, po, 168 h. An outline of the steps:
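Cholestyramine-primed hamsters were dosed orally once daily for 7 days at 0.1, 0.5, 1, 5, 10 or 50 mg/kg (separate groups, n = 10 each). Animals were sacrificed 2 h after the final dose and plasma LDL measured. Results are mean ± SEM percent change from control, with ED50 derived from the dose–response.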

A further assay relates to Mus musculus. Nature of the assay: Inhibition of acute cholesterol synthesis in mouse at 1 mg/kg. It counts as functional. The settings on record: read-out: Inhibition.

SMILES strings stand for the structures.

`CCNC(=O)c1c(-c2ccccc2)c(-c2ccc(F)cc2)c(CC[C@@H](O)C[C@@H](O)CC(=O)[O-])n1C(C)C.[Na+]`: the IC50 (in general, the concentration that gives 50% inhibition) worked out at 12 nM in assay [1], 2.27 µM in assay [3] and 0.7 nM in the assay on Hepatocyte. Further, the Activity in assay [2] is -24%. For the same compound, in assay [4], the ED50 (as a rule, the dose at which the effect has come halfway, by size or by number of responders) turned out to be 3 mg/kg. Moreover, the inhibition in vivo at 1 mg/kg in the assay with Mus musculus turned out to be 76%.
As to `CNC(=O)c1c(-c2ccccc2)c(-c2ccc(F)cc2)c(CC[C@@H](O)C[C@@H](O)CC(=O)[O-])n1C(C)C.[Na+]`, the IC50 in assay [1] came to 8.8 nM; in assay [3], 5.3 µM; in the assay on Hepatocyte, 1.2 nM. Also, the Activity in assay [2] is on record as -12%. In addition, the inhibition in vivo at 1 mg/kg in the assay on Mus musculus was determined as 83%.

(Values after ChEMBL document CHEMBL1140655, “Design and synthesis of hepatoselective, pyrrole-based HMG-CoA reductase inhibitors” (Bioorg Med Chem Lett, 2007).)
